UBC13 inh – human UBC13 polyubiquitination inhibition; P61088; 330,000 tested, 0.47% active; UBC13 polyubiquitin chain formation, TR-FRET; inhibition, % at 20 µM; in the data active means inhibition above about 45%, passing the limit was not always enough
Target sequence (P61088 whole entry, looked up): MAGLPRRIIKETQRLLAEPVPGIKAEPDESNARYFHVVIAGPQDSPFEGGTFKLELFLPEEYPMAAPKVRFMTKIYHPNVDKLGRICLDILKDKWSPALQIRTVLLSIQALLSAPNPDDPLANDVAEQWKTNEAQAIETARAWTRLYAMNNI
AI-2 QS mod – Vibrio harveyi AI-2 quorum sensing modulation. 300,000 tested, 0.4% active. Vibrio harveyi JMH597 AI-2 luminescence/OD600 ratio, 9 h; active compounds read low; strain lacks LuxN and CqsS sensors; 0 = neutral-control median. activity change, % at 7.5 µM; in the data active means activity change below about -75%, passing the limit was not always enough;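 further: luminescence divided by OD600 gain over 9 h not by final OD600 alone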
T cruzi repl – blocks replication of Trypanosoma cruzi. T. cruzi beta-gal in NIH3T3, luminescence, 90 h. AID 1885. inhibition, % (no concentration beside the values). 300,000 tested, 1.4% active;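 active means mean inhibition across valid replicates above about 55%, limit read from the data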;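 further: signal also drops with host cell toxicity which is not excluded here; higher percent means less beta-gal luminescence so fewer parasites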
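assay system = mouse NIH/3T3 fibroblasts infected with β-gal-expressing T. cruzi Tulahuen C4 | input = 5,000 NIH/3T3 host cells per well | buffer or medium = DMEM plus 2% FBS | timing = 3 h host attachment, then at least 90 h co-culture | measured by = GalScreen luminescence, 60 min | evaluation = luminescence reflecting intracellular parasite burden, expressed as percent inhibition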
PP1 counter – PP1-alpha (human) inhibition in PP5 counter-screen; P62136; purified PP1alpha, OMFP fluorescence; inhibition, % at 6.7 µM; 320,000 tested, 0.9% active; AID 2235;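 active means inhibition above the mean inhibition of all tested compounds plus 3 SD, computed separately for each screening campaign, cut at about 15% in these data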
pCIP destab – lowers stability of the mouse p/CIP coactivator protein. 290,000 tested, 0.01% active. AID 1984. decrease of EGFP signal, % at 10 µM. Q05BA5. F442A p/CIP-EGFP cells, EGFP fluorescence, 16 h;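 active means EGFP signal decrease of at least 30% at 10 µM or well 3 SD below plate mean, unless failing retest; inactive means the rest, including hits failing retest or dose response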
Large screens that a line does not name were inactive. Most compounds without a hit are left out; they make up all but 2.8% or so of the library.

COc1cc(NS(=O)(=O)c2ccc(NC(=S)NC(=O)c3sc4ccccc4c3Cl)cc2)nc(OC)n1	none (no result: UBC13 inh)
CCN(c1ccccc1)S(=O)(=O)c1cccc(C(=O)N(C)CCOc2ccccc2)c1	none (no result: pCIP destab)
ON=C1c2cc(OCCN3CCCCC3)ccc2-c2ccc(OCCN3CCCCC3)cc21	T cruzi repl 61
COC(=O)c1sccc1NC(=O)c1c(Cl)cnn1C	none
O=C1C(=O)c2c(C(=O)c3ccccc3)coc2-c2ccccc21	T cruzi repl 58
Cc1ccc(C(=O)N/N=C/c2ccc([N+](=O)[O-])s2)cc1	T cruzi repl 58
O=C1c2ccccc2C2=Nc3ccccc3SC(c3cccc(F)c3)C12 (stereo unspecified)	T cruzi repl 56
COc1cccc(CN2CCNC(=O)C2CC(=O)NCCn2ccc3ccccc32)c1OC (stereo unspecified)	none
Cc1cc(-c2nnc(SCC(=O)Nc3ccccc3)n2C)no1	none
Cc1cc(C(=O)N/N=C/c2ccc(-c3ccccc3Cl)o2)n[nH]1	T cruzi repl 62
COc1ccc(C(=O)OC(C)C(=O)NC(C)CCc2ccccc2)c(OC)c1 (stereo unspecified)	none
COc1ccc(/C=C2\SC(=O)N(CCc3nnc(N)s3)C2=O)cc1	none
CN1CCc2c(sc(NC(=O)c3ccc4ccccc4c3)c2C(N)=O)C1	T cruzi repl 55
COc1cccc(C(=O)C2CCCN(Cc3ccc(OC)c(Cn4cncn4)c3)C2)c1 (stereo unspecified)	T cruzi repl 58
CCC(c1nnnn1CS(=O)(=O)c1ccc(C)cc1)N1CCN(c2nc3ccccc3s2)CC1 (stereo unspecified)	T cruzi repl 75
OC(CN1CCCCC1)Cn1c2ccc(Cl)cc2c2cc(Cl)ccc21 (stereo unspecified)	T cruzi repl 82
COC(=O)Cc1c(C(=O)OC)nnn1-c1ccc(OC(F)(F)F)cc1	none
Fc1ccc2c(c1)c1n[nH]c(=S)nc1n2CCc1ccccc1	none (no result: PP1 counter)
O=C(/C=C/c1ccccc1)NC(NC(=S)Nc1cccc(Cl)c1)C(Cl)(Cl)Cl (stereo unspecified)	T cruzi repl 59
Cc1ccccc1N1CCN(C(=O)c2ccc(Oc3ccc(C(F)(F)F)cn3)cc2)CC1	T cruzi repl 58
CC(C)(C)NC(=O)C(c1ccncc1)N(Cc1ccc(F)cc1)C(=O)c1ccc(-c2ccccc2)[nH]1 (stereo unspecified)	T cruzi repl 59
CC1(C)C=Cc2cc(-c3coc4cc(O)cc(O)c4c3=O)cc(O)c2O1	none (no result: pCIP destab)
Brc1ccc(-c2ncc3ccccn23)cc1	none
NS(=O)(=O)c1ccc(CCNC(=O)c2ccc(OCC3CCCO3)cc2)cc1 (stereo unspecified)	none
O=C(/C=C/c1cn(-c2ccccc2)nc1-c1cccc(Cl)c1)N1CCN(c2ccccn2)CC1	T cruzi repl 73
Cc1ccc2c(c1)c1n[nH]c(=S)nc1n2CCc1ccccc1	T cruzi repl 69
N#Cc1cc2cc3c(cc2nc1SCC(=O)N1CCOCC1)OCCO3	none
CSc1ccc(S(=O)(=O)N2c3ccccc3CC2C)cc1 (stereo unspecified)	none
COc1ccc(C)cc1NC(=O)CCC(=O)Nc1ccc2nc(N3CCN(C)CC3)cc(C)c2c1	T cruzi repl 65
O=[N+]([O-])c1ccc(-n2nnnc2-c2ccccc2)c([N+](=O)[O-])c1	T cruzi repl 62 (no result: UBC13 inh)
Cc1cc(C(=O)COC(=O)Cc2n[nH]c(=O)c3ccccc23)c(C)n1-c1ccc2c(c1)OCCO2	T cruzi repl 69.0
Cc1ccc(C(=O)NCc2ccccc2)cc1Br	AI-2 QS mod -77
N#CCC(=O)N/N=C/c1ccc(OCc2ccccc2)cc1	none
CCc1ccc(NC(=O)Nc2ccsc2C(=O)OC)cc1	none
COc1ccc(Br)cc1C(=O)Nc1ccc(Cc2ccncc2)cc1	T cruzi repl 73
COc1ccc(-n2cc(-c3ccccc3)[n+]3c2CCCCC3)cc1	T cruzi repl 81.4
COC(=O)C1=CN(Cc2ccc(OC)c(OC)c2)C=C(C(=O)OC)C1c1ccccc1F	T cruzi repl inconclusive (no result: PP1 counter)
O=C(NCc1ccncc1)C(=O)NCC1OCCN1S(=O)(=O)c1ccc(F)cc1 (stereo unspecified)	none

Source: PubChem
